Screening results: PubChem, several laboratories
Sampled rows, rich in hits. Any-hit rate of the full collection: about 1.7%.
PLC-beta3 inh: human PLC-beta3 inhibitors, primary screen, biochemical, fluorescence; 1-phosphatidylinositol 4,5-bisphosphate phosphodiesterase beta-3 (Homo sapiens), Q01970; Purified PLC-beta3, fluorogenic substrate; inhibition, % at 12.2 µM; hit rate 0.18% among 370,000; AID 720704, 2013; in the data active = inhibition above about 11%
PLC-gamma1 inh: PLC-gamma1 enzyme inhibitors, primary screen, biochemical, fluorescence, purified enzyme | 1-phosphatidylinositol 4,5-bisphosphate phosphodiesterase gamma-1 (Homo sapiens), P19174 | fluorogenic substrate | inhibition, % at 12.2 µM | hit rate 0.84% among 370,000 | AID 720700, 2013; in the data active = inhibition above about 9.5%
UCH37 DUB inh: inhibitors of human UCH37 deubiquitinase, primary screen, biochemical, Ub-AMC cleavage, fluorescence; AID 588478, 2011; Ubiquitin carboxyl-terminal hydrolase isozyme L5 (Homo sapiens), Q9Y5K5; purified proteasome/UCH37; hit rate 0.33% among 330,000; inhibition, % (test concentration not listed);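 active = mean inhibition over replicate wells above about 20%, limit read from the data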
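assay system = human UCH37 enzyme supplied as purified proteasome complex | amount = proteasome at 0.15 nM in the dispensed enzyme solution | schedule = 30 min compound-proteasome preincubation then 25 min substrate reaction, room temperature | measured by = fluorescence, ex 355 nm, em 460 nm | benchmarks = no-proteasome wells (full inhibition) and compound-free wells (no inhibition)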
Rpn11 inh: Rpn11 (PSMD14) deubiquitinase inhibitors, primary screen, biochemical, fluorescence polarization, uHTS | human 26S proteasome, Ub4-pepOG fluorescence polarization; 20S core pre-blocked with epoxomicin | inhibition, % at 20 µM | hit rate 0.59% among 360,000 | 26S proteasome non-ATPase regulatory subunit 14 (Homo sapiens), O00487 | AID 588493, 2011;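 active = inhibition at 20 µM, scaled to each plate's controls, above about 33%, limit read from the data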
Rpn11 inh conf: Rpn11 (PSMD14) deubiquitinase inhibitors, confirmation, biochemical, fluorescence polarization, single concentration. AID 602318, 2012. purified human 26S proteasome, Ub4-pepOG fluorescence polarization; proteasome pretreated with epoxomicin. hit rate 29% among 1,900. shares compounds with Rpn11 inh. inhibition, % at 20 µM
MMP-2 counter: MMP-2 enzyme inhibition, confirmation, counter-screen for RPN11 inhibitor project, biochemical, fluorescence, single concentration; shares compounds with Rpn11 inh; recombinant MMP-2, FRET peptide cleavage fluorescence; inhibition, % at 20 µM; hit rate 4% among 1,900; AID 602330, 2012;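 also: human MMP-2 activated beforehand with APMA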
Target sequence (P08253 whole entry, looked up): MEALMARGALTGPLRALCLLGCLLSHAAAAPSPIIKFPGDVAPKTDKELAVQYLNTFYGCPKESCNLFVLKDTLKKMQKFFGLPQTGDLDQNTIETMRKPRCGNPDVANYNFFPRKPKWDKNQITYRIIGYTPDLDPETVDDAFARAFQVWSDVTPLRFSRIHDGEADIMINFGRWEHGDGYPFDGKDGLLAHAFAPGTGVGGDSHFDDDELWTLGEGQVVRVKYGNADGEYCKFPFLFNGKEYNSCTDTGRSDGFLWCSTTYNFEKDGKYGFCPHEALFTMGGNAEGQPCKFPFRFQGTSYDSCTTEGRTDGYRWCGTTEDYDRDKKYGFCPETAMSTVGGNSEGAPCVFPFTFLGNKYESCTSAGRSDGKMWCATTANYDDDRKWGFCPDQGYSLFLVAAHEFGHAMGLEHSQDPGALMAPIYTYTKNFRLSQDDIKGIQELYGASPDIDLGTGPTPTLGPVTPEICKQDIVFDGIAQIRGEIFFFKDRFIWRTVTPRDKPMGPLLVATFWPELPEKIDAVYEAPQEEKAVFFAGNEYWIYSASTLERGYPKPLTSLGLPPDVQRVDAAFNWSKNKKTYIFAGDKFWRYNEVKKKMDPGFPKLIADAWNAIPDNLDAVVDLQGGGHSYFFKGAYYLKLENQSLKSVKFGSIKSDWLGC
Thrombin FP: bovine thrombin protease inhibition, confirmation, counter-screen for Rpn11 inhibitor project, biochemical, fluorescence polarization, single concentration. shares compounds with Rpn11 inh. bovine thrombin cleavage of Ub4-pepOG. inhibition, % at 20 µM. hit rate 13% among 1,900;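 active = mean inhibition at least 40% at 20 µM, or signal 3 deviations below plate average, so some actives read negative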
Of the large screens only hits and unclear results are named; the others gave an inactive call (follow-up assays come after a bar, where shown). Rule as the data show it, unless noted: active = inhibition above about 40%; inactive = the rest.

CCOc1cc(/C=C2/C(=N)N3C(=NC2=O)SN=C3S(=O)(=O)C(C)C)ccc1OC(=O)c1ccco1	none (not shown: Rpn11 inh)
COc1ccc(-c2ccc3[nH]c4c(c3c2)CCN2C[C@@H]([C@H](C)O)[C@@H](N(C)C(=O)Nc3cc(Cl)cc(Cl)c3)C[C@@H]42)cc1	Rpn11 inh 41 (no result: UCH37 DUB inh) | Rpn11 inh conf inactive | MMP-2 counter inactive | Thrombin FP inactive
O=C(NN=Cc1ccc2c(c1)OCO2)c1cccc(NC(=O)c2ccccc2Cl)c1	none (no result: PLC-beta3 inh, PLC-gamma1 inh, Rpn11 inh)
CCOC(=O)c1sc2nc3c(SCC(=O)O)cc(C(=O)c4ccccc4O)cn3c(=O)c2c1C	Rpn11 inh 100 (no result: UCH37 DUB inh) | Rpn11 inh conf 45 | MMP-2 counter inactive | Thrombin FP active
Cn1cc(C(=O)NN=Cc2ccc([N+](=O)[O-])cc2)c2ccccc21	none (no result: PLC-beta3 inh, PLC-gamma1 inh, Rpn11 inh)
Cc1sc(NC(=O)c2cccs2)c(C(=O)OC(C)C)c1C	Rpn11 inh 50 | Rpn11 inh conf inactive | MMP-2 counter inactive | Thrombin FP inactive
CCN(CC)c1ccc(/C=C(/C#N)C(=O)NCc2ccccc2)o1	none (not shown: Rpn11 inh)
Cc1cccc(NC(=O)CNC(=O)CCc2nc3sc4c(c3c(=O)[nH]2)CCCC4)c1C	Rpn11 inh 122 | Rpn11 inh conf 178 | MMP-2 counter inactive | Thrombin FP 85
CS(=O)(=O)C1=NSC2=NC(=O)/C(=C\c3cccn3-c3ccc(Cl)cc3)C(=N)N21	Rpn11 inh 47 | Rpn11 inh conf 77 | MMP-2 counter inactive | Thrombin FP 120
CCOC(=O)Cc1csc(NC(=S)NC(=O)CC(C)C)n1	none
Cc1csc(SCC(=O)NC(=O)NCc2ccccc2)n1	Rpn11 inh 183 | Rpn11 inh conf inactive | MMP-2 counter inactive | Thrombin FP inactive
COc1ccc(/C=C/c2ccc3c(Br)ccc(O)c3n2)cc1	none
COc1cc(/C=C/c2ccc3c(Br)cc(Br)c(O)c3n2)ccc1O	Rpn11 inh 43 | Rpn11 inh conf inactive | MMP-2 counter inactive | Thrombin FP inactive
CCC(=O)Nc1sc2c(c1C#N)CC(C)(C)NC2(C)C	none
C/C(=N\Nc1ccc(C#N)cc1[N+](=O)[O-])c1ccc(C)o1	Rpn11 inh 64 (no result: UCH37 DUB inh) | Rpn11 inh conf inactive | MMP-2 counter inactive | Thrombin FP inactive
CCc1cc(C(=O)OC)c(NC(=O)CC2Nc3cc(C)c(C)cc3NC2=O)s1 (stereo not drawn)	none (not shown: Rpn11 inh)
COc1ccc2nc(SCC(=O)Nc3ccc(S(=O)(=O)N4CCCC4)cc3)c(C#N)cc2c1	Rpn11 inh 40 | Rpn11 inh conf inactive | MMP-2 counter inactive | Thrombin FP inactive
Cc1ccccc1C(=O)N1CCC(C(N)=O)CC1	Rpn11 inh 35 | Rpn11 inh conf inactive | MMP-2 counter inactive | Thrombin FP inactive
CCN1C(=O)/C(=C/c2c(C)nn(C)c2C)SC1=S	Rpn11 inh 38 (no result: PLC-beta3 inh, PLC-gamma1 inh) | Rpn11 inh conf inactive | MMP-2 counter inactive | Thrombin FP inactive
CSc1ccc(/C=C2\C(=N)N3N=C(CC(=O)N4CCCCC4)SC3=NC2=O)cc1	Rpn11 inh 52 (no result: UCH37 DUB inh) | Rpn11 inh conf inactive | MMP-2 counter inactive | Thrombin FP inactive
CSc1ccc(CNC(=O)C2(C)CCCN(C(C)C)C2)cc1 (stereo not drawn)	none (no result: UCH37 DUB inh)
Cc1ccc(C(=O)ON=Cc2c(C)nn(C)c2Cl)cc1	none (no result: PLC-beta3 inh, PLC-gamma1 inh, Rpn11 inh)
CN(CC(=O)Nc1nccs1)S(=O)(=O)c1ccc(F)cc1	Rpn11 inh 49 | Rpn11 inh conf inactive | MMP-2 counter inactive | Thrombin FP inactive
COc1ccc(C=Nn2c(-c3ccccc3)n[nH]c2=S)cc1	none (no result: PLC-beta3 inh, PLC-gamma1 inh, Rpn11 inh)
COc1cc(/C=C2/C(=N)N3C(=NC2=O)SN=C3S(=O)(=O)C(C)C)ccc1OC(=O)c1ccco1	Rpn11 inh 47 | Rpn11 inh conf inactive | MMP-2 counter inactive | Thrombin FP inactive
CCCCC1=CC2=CC(=O)C(C)(OC(=O)C3CCCC3)C(=O)C2=CO1 (stereo not drawn)	Rpn11 inh 42 | Rpn11 inh conf 46 | MMP-2 counter inactive | Thrombin FP inactive
Cc1oc(C=NNS(=O)(=O)c2ccccc2)cc1Br	none (no result: PLC-beta3 inh, PLC-gamma1 inh, Rpn11 inh)
COc1ccc(NS(=O)(=O)c2cc(NC(=NS(=O)(=O)c3ccccc3)c3ccc(F)cc3)ccc2Cl)cc1	none (no result: PLC-beta3 inh, PLC-gamma1 inh, Rpn11 inh)
COc1ccc(C=NNC(=O)c2ccccc2[N+](=O)[O-])cc1COc1c(F)c(F)c(F)c(F)c1F	none (no result: PLC-beta3 inh, PLC-gamma1 inh, Rpn11 inh)
C/C(C=NNC(=O)CSc1ccccn1)=C/c1ccc(C(C)C)cc1	none (no result: PLC-beta3 inh, PLC-gamma1 inh, Rpn11 inh)
O=C(NCc1ccco1)C(c1ccccc1)N(C(=O)Cc1cccs1)c1cccnc1 (stereo not drawn)	none
COCCNC(=S)NN=Cc1ccc(OCc2ccc(C(=O)OC)cc2)c(OC)c1	none (no result: PLC-beta3 inh, PLC-gamma1 inh, Rpn11 inh)
O=C(COc1ccc([N+](=O)[O-])cc1)Nc1cccc2nsnc12	Rpn11 inh 75 | Rpn11 inh conf inactive | MMP-2 counter inactive | Thrombin FP inactive
O=C(CN1CCCCCCC1)NN=Cc1ccccc1F	none (no result: PLC-beta3 inh, PLC-gamma1 inh, Rpn11 inh)
Cc1ccc(NC(=O)C(C)SCc2nc3sc4c(c3c(=O)[nH]2)CCCC4)nc1 (stereo not drawn)	Rpn11 inh 55 | Rpn11 inh conf 49 | MMP-2 counter inactive | Thrombin FP inactive
Cc1ccc(C(=O)NN=C2CCCc3ccccc32)c(C)c1	none (no result: PLC-beta3 inh, PLC-gamma1 inh, Rpn11 inh)
CCS(=O)(=O)C1=NN2C(=N)/C(=C\c3ccc(OC(=O)c4ccco4)c(OC)c3)C(=O)N=C2S1	Rpn11 inh 46 (no result: UCH37 DUB inh) | Rpn11 inh conf inactive | MMP-2 counter inactive | Thrombin FP inactive
CCOC(=O)C1=C(COC(=O)c2sccc2C)NC(=O)NC1C (stereo not drawn)	none
Cc1ccc(-c2c(C#N)c(N)n3c(nc4ccccc43)c2C#N)cc1	Rpn11 inh 63 | Rpn11 inh conf 63 | MMP-2 counter inactive | Thrombin FP 82
CC(CC(=O)Nc1ccc2ccccc2c1)=NNC(=O)c1ccc(O)c(O)c1	none (no result: PLC-beta3 inh, PLC-gamma1 inh, Rpn11 inh)
CCCC(=O)N=C1SC2CS(=O)(=O)CC2N1c1ccc(-c2nc3ccc(C)cc3s2)cc1 (stereo not drawn)	Rpn11 inh 46 | Rpn11 inh conf inactive | MMP-2 counter inactive | Thrombin FP inactive
Cc1cc(C)n(-c2nc3ccccc3s2)n1	none
CC(=NNC(=O)c1nn(C)cc1Br)c1cccc(NC(=O)C(C)(C)C)c1	none (no result: PLC-beta3 inh, PLC-gamma1 inh, Rpn11 inh)
COc1cc(C=NNC(=O)CSCc2ccc([N+](=O)[O-])cc2)cc(OC)c1OC	none (no result: PLC-beta3 inh, PLC-gamma1 inh, Rpn11 inh)
COc1ccc(NC(=O)c2ccc(S(=O)(=O)N(C)C)cc2)cc1	none
CCC(C(=O)OCC(=O)C1(O)CCC2C3CCC4=CC(=O)CCC4(C)C3C(O)CC21C)C(C)C (stereo not drawn)	none
CCCN(CC(=O)Nc1cc(C)on1)S(=O)(=O)c1cccc(C(F)(F)F)c1	Rpn11 inh 35 | Rpn11 inh conf inactive | MMP-2 counter inactive | Thrombin FP inactive
CC(=O)NS(=O)(=O)c1ccc2c(c1)C(=O)c1cc(S(=O)(=O)NC(C)=O)ccc1-2	none
Cn1c(CCNC(=O)c2ccc(Cl)cc2)n[nH]c1=S	Rpn11 inh 41 | Rpn11 inh conf inactive | MMP-2 counter inactive | Thrombin FP inactive
